In ChEMBL document CHEMBL3351896, “Small Molecule that Reverses Dexamethasone Resistance in T-cell Acute Lymphoblastic Leukemia (T-ALL)” (ACS Med Chem Lett, 2014):
Calls of active or inactive are those of the source. No cut-off for these calls is given here.

How the values were obtained:
Type in all cases: functional, cell-based
CUTLL1 [1] = assay: Effect on DSCC1 gene expression in human CUTLL1 cells in absence of 1 uM dexamethasone at 30 uM after 24 hrs by microarray method
Method in brief: (§1)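 CUTLL1 T-ALL cells exposed 24 h to vehicle (DMSO), dexamethasone alone (1 μM), test agent alone (30 μM), or dexamethasone (1 μM) plus test agent (30 μM), in triplicate. Expression profiled by microarray. Leading-edge genes from GSEA were compared between the dexamethasone-plus-agent and dexamethasone-alone groups, using glucocorticoid-regulated gene sets from ALL patients on glucocorticoid therapy.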

CUTLL1 [2] = assay: Effect on TIFA gene expression in human CUTLL1 cells in absence of 1 uM dexamethasone at 30 uM after 24 hrs by microarray method
Method in brief: (§2)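 Human CUTLL1 T-ALL cells exposed for 24 h to vehicle (DMSO), dexamethasone alone (1 μM), test compound alone (30 μM), or dexamethasone 1 μM plus compound 30 μM, each in triplicate. Expression profiled by microarray. Glucocorticoid-regulated gene sets from ALL patients on glucocorticoid therapy scored by GSEA. Leading-edge genes compared between the combination and dexamethasone alone.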

CUTLL1 [3] = assay: Effect on BRCA1 gene expression in human CUTLL1 cells in absence of 1 uM dexamethasone at 30 uM after 24 hrs by microarray method; method in brief: as §1
CUTLL1 [4] = assay: Effect on RUVBL1 gene expression in human CUTLL1 cells in presence of 1 uM dexamethasone at 30 uM after 24 hrs by microarray method; method in brief: as §2
CUTLL1 [5] = assay: Effect on GGNBP2 gene expression in human CUTLL1 cells in presence of 1 uM dexamethasone at 30 uM after 24 hrs by microarray method; method in brief: as §1
CUTLL1 [6] = assay: Effect on CHAF1A gene expression in human CUTLL1 cells in absence of 1 uM dexamethasone at 30 uM after 24 hrs by microarray method; method in brief: as §1
CUTLL1 [7] = assay: Increase in GR expression in human CUTLL1 cells at 25 to 50 uM in presence of 1 uM dexamethasone and 1 uM […] and glucocorticoid receptor antagonist RU486 after 24 hrs by Western blotting method
Method in brief: (§3)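 CUTLL1 cells exposed to compound (25 or 50 μM) alone, with 1 μM dexamethasone, or with dexamethasone plus 1 μM RU486, for 6 or 24 h. GR measured as protein by Western blot and as transcript by RT-qPCR.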

CUTLL1 [8] = assay: Effect on RAD51AP1 gene expression in human CUTLL1 cells in presence of 1 uM dexamethasone at 30 uM after 24 hrs by microarray method; method in brief: as §2
CUTLL1 [9] = assay: Effect on RANBP1 gene expression in human CUTLL1 cells in presence of 1 uM dexamethasone at 30 uM after 24 hrs by microarray method; method in brief: as §2
CUTLL1 [10] = assay: Effect on TIPIN gene expression in human CUTLL1 cells in absence of 1 uM dexamethasone at 30 uM after 24 hrs by microarray method; method in brief: as §2
CUTLL1 [11] = assay: Effect on TSR1 gene expression in human CUTLL1 cells in presence of 1 uM dexamethasone at 30 uM after 24 hrs by microarray method; method in brief: as §2
CUTLL1 [12] = assay: Effect on PFAS gene expression in human CUTLL1 cells in presence of 1 uM dexamethasone at 30 uM after 24 hrs by microarray method; method in brief: as §2
CUTLL1 [13] = assay: Effect on CDC25A gene expression in human CUTLL1 cells in absence of 1 uM dexamethasone at 30 uM after 24 hrs by microarray method; method in brief: as §1
CUTLL1 [14] = assay: Effect on ALYREF gene expression in human CUTLL1 cells in presence of 1 uM dexamethasone at 30 uM after 24 hrs by microarray method; method in brief: as §1
CUTLL1 [15] = assay: Increase in GR expression in human CUTLL1 cells at 25 to 50 uM in presence of 1 uM dexamethasone after 24 hrs by Western blotting method; method in brief: as §3
CUTLL1 [16] = assay: Effect on RRM1 gene expression in human CUTLL1 cells in absence of 1 uM dexamethasone at 30 uM after 24 hrs by microarray method; method in brief: as §2
CUTLL1 [17] = assay: Growth inhibition of human CUTLL1 cells at 50 uM in presence of erastin after 48 hrs by alamar blue assay
CUTLL1 [18] = assay: Potentiation of dexamethasone-induced cytotoxicity against human CUTLL1 cells with high GR expression levels at 50 uM after 48 hrs by alamar blue assay
Method in brief: (§4)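 Human CUTLL1 T-ALL cells engineered to express high (overexpressed) or low (knockdown) glucocorticoid receptor levels. Exposed to compound alone or with 1 μM dexamethasone. Alamar blue growth inhibition read after 48 h.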

CUTLL1 [19] = assay: Growth inhibition of human CUTLL1 cells at 50 uM in presence of taxol after 48 hrs by alamar blue assay
CUTLL1 [20] = assay: Effect on PCNA gene expression in human CUTLL1 cells in absence of 1 uM dexamethasone at 30 uM after 24 hrs by microarray method; method in brief: as §1
CUTLL1 [21] = assay: Potentiation of dexamethasone-induced cytotoxicity against human CUTLL1 cells with low GR expression levels at 50 uM after 48 hrs by alamar blue assay; method in brief: as §4
CUTLL1 [22] = assay: Effect on MCM4 gene expression in human CUTLL1 cells in presence of 1 uM dexamethasone at 30 uM after 24 hrs by microarray method; method in brief: as §1
CUTLL1 [23] = assay: Effect on ZFP36L2 gene expression in human CUTLL1 cells in presence of 1 uM dexamethasone at 30 uM after 24 hrs by microarray method; method in brief: as §2
CUTLL1 [24] = assay: Effect on DDIT4 gene expression in human CUTLL1 cells in absence of 1 uM dexamethasone at 30 uM after 24 hrs by microarray method; method in brief: as §1
CUTLL1 [25] = assay: Effect on ALYREF gene expression in human CUTLL1 cells in absence of 1 uM dexamethasone at 30 uM after 24 hrs by microarray method; method in brief: as §1
CUTLL1 [26] = assay: Effect on MCM4 gene expression in human CUTLL1 cells in absence of 1 uM dexamethasone at 30 uM after 24 hrs by microarray method; method in brief: as §1
CUTLL1 [27] = assay: Effect on SMC2 gene expression in human CUTLL1 cells in presence of 1 uM dexamethasone at 30 uM after 24 hrs by microarray method; method in brief: as §2
CUTLL1 [28] = assay: Effect on HELLS gene expression in human CUTLL1 cells in presence of 1 uM dexamethasone at 30 uM after 24 hrs by microarray method; method in brief: as §1
CUTLL1 [29] = assay: Effect on CDC45 gene expression in human CUTLL1 cells in presence of 1 uM dexamethasone at 30 uM after 24 hrs by microarray method; method in brief: as §1
CUTLL1 [30] = assay: Effect on NHP2 gene expression in human CUTLL1 cells in absence of 1 uM dexamethasone at 30 uM after 24 hrs by microarray method; method in brief: as §1
CUTLL1 [31] = assay: Effect on SKP2 gene expression in human CUTLL1 cells in absence of 1 uM dexamethasone at 30 uM after 24 hrs by microarray method; method in brief: as §2
CUTLL1 [32] = assay: Effect on NME1 gene expression in human CUTLL1 cells in absence of 1 uM dexamethasone at 30 uM after 24 hrs by microarray method; method in brief: as §1
CUTLL1 [33] = assay: Effect on PAICS gene expression in human CUTLL1 cells in presence of 1 uM dexamethasone at 30 uM after 24 hrs by microarray method; method in brief: as §1
CUTLL1 [34] = assay: Effect on LILRB3 gene expression in human CUTLL1 cells in presence of 1 uM dexamethasone at 30 uM after 24 hrs by microarray method; method in brief: as §1

Nc1ncc(-c2ccncc2)c(C2CC2)n1
Activity (CUTLL1 [1]): inactive | Activity (CUTLL1 [2]): inactive | Activity (CUTLL1 [3]): inactive | Activity (CUTLL1 [4]): Active | Activity (CUTLL1 [5]): Active | Activity (CUTLL1 [6]): inactive | Activity (CUTLL1 [7]): inactive | Activity (CUTLL1 [8]): Active | Activity (CUTLL1 [9]): Active | Activity (CUTLL1 [10]): inactive | Activity (CUTLL1 [11]): Active | Activity (CUTLL1 [12]): Active | Activity (CUTLL1 [13]): inactive | Activity (CUTLL1 [14]): Active | Activity (CUTLL1 [15]): Active | Activity (CUTLL1 [16]): inactive | growth inhibition (GI) (CUTLL1 [17]): inactive | Activity (CUTLL1 [18]): Active | growth inhibition (GI) (CUTLL1 [19]): inactive | Activity (CUTLL1 [20]): inactive | Activity (CUTLL1 [21]): Active | Activity (CUTLL1 [22]): Active | Activity (CUTLL1 [23]): Active | Activity (CUTLL1 [24]): inactive | Activity (CUTLL1 [25]): inactive | Activity (CUTLL1 [26]): inactive | Activity (CUTLL1 [27]): Active | Activity (CUTLL1 [28]): Active | Activity (CUTLL1 [29]): Active | Activity (CUTLL1 [30]): inactive | Activity (CUTLL1 [31]): inactive | Activity (CUTLL1 [32]): inactive | Activity (CUTLL1 [33]): Active | Activity (CUTLL1 [34]): Active
